Source: ChEMBL document CHEMBL1131624, “Inhibitors of acyl-CoA:cholesterol O-acyltransferase. 2. Identification and structure-activity relationships of a novel series of N-alkyl-N-(heteroaryl-substituted benzyl)-N'-arylureas” (J Med Chem, 1998)
Calls of active or inactive are those of the source. No cut-off for these calls is given here.

How the values were obtained:
O-acyltransferase = O-acyltransferase (Oryctolagus cuniculus, UniProt G1SFD9); experiment: In vitro inhibitory activity against Acyl coenzyme A:cholesterol acyltransferase (ACAT) in rabbit intestinal microsomes; design: species or system Intestine
O-acyltransferase, sequence (G1SFD9 1-524): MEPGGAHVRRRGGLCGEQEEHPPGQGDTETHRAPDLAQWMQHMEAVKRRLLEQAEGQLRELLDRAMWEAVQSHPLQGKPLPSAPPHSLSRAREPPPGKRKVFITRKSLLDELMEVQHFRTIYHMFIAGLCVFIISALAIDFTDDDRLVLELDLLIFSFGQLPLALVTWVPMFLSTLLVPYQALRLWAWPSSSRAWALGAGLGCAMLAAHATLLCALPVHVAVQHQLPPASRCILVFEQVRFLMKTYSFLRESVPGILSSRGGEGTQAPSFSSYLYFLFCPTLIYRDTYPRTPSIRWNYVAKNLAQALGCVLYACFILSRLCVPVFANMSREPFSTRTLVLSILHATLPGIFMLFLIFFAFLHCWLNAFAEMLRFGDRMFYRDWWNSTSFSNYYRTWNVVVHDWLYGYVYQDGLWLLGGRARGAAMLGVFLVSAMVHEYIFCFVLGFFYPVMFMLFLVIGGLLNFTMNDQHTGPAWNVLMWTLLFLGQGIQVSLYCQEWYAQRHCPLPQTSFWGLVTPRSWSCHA
Summary of the method: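 Enzyme source was mucosal microsomes from small intestine of cholesterol-fed rabbits, incubated with [1-¹⁴C]oleoyl-CoA (Heider method, minor modifications).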

[1] = biological target: T1, Sterol O-acyltransferase, Soat (Rattus norvegicus) (UniProt Q7TQM4+O70536); experiment: Percentage reduction in total cholesterol level at >1 mg/kg; format: functional, organism-based
Summary of the method: (§1)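 Cholesterol-fed rats given compound orally as a dietary admixture in a cholesterol-enriched diet. Plasma total cholesterol compared with control and reported as percent reduction at the dose, or as ED50, the dose reducing plasma total cholesterol by 50% of the control value.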

[2] = biological target: T1, Sterol O-acyltransferase, Soat (Rattus norvegicus); experiment: Effective dose to reduce plasma total cholesterol level by 50% of the control value in cholesterol fed rats; format: functional; summary of the method: as §1
[3] = biological target: T1, Sterol O-acyltransferase, Soat (Rattus norvegicus); experiment: Percentage reduction in total cholesterol level at <1 mg/kg; format: functional, organism-based; summary of the method: as §1
Rattus norvegicus [4] = experiment: Compound was evaluated for percent reduction in total cholesterol level at >1 mg/kg; Inactive; format: functional, organism-based; summary of the method: as §1
Rattus norvegicus [5] = experiment: Compound was evaluated for percent reduction in total cholesterol level at <0.32 mg/kg; format: functional; summary of the method: as §1
Rattus norvegicus [6] = experiment: Compound was evaluated for percent reduction in total cholesterol level at >0.1 mg/kg; format: functional; summary of the method: as §1
Rattus norvegicus [7] = organism: Rattus norvegicus; experiment: Effective dose to reduce plasma total cholesterol level by 50% of the control value in cholesterol fed rats; Inactive; format: functional, organism-based; summary of the method: as §1
Mus musculus = organism: Mus musculus; experiment: Compound tested for inhibitory activity of foam cell formation in mouse peritoneal macrophages; format: functional
Summary of the method: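 Mouse peritoneal macrophages from nonstimulated mice, lavaged with PBS, plated 2 × 10⁶ cells/mL, adhered 2 h, then 18 h in 10% FBS-DMEM. Incubated 4 h at 37 °C with 0.2 mmol/L [1-¹⁴C]oleate–BSA, 30 µg/mL acetylated human LDL and compound (0.1% DMSO). Lipids extracted, TLC-separated, and cholesteryl [¹⁴C]oleate counted. Cell protein also measured. IC50 in nM.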

| SMILES | IC50 (O-acyltransferase) [µM] | ED50 [2] [mg/kg] | other results |
| --- | --- | --- | --- |
| Cc1cc(C)c(NC(=O)N(Cc2ccc(-c3cn[nH]c3)cc2)C2CCCCCC2)c(C)c1 | 0.27 | > 1 | Reduction [1]: 8% |
| Cc1cc(C)c(NC(=O)N(Cc2ccc(-n3cncn3)cc2)C2CCCCCC2)c(C)c1 | 0.026 | > 1 | Reduction [1]: 19% |
| Cc1cc(C)c(NC(=O)N(Cc2cccc(-c3cnn(C)c3)c2)C2CCCCCC2)c(C)c1 | 0.044 | < 1 | Reduction [3]: 74% |
| Cc1cc(C)c(NC(=O)N(Cc2ccc(-n3cccn3)cc2)C2CCCCCC2)c(C)c1 | 0.07 | > 1 | Reduction (Rattus norvegicus [4]): inactive |
| Cc1cc(C)c(NC(=O)N(Cc2cc(-c3ccccc3)on2)C2CCCCCC2)c(C)c1 | 0.061 | > 1 | Reduction [1]: 28% |
| Cc1cc(C)c(NC(=O)N(Cc2cccc(-c3nn[nH]n3)c2)C2CCCCCC2)c(C)c1 | > 1 |  |  |
| Cc1cc(C)c(NC(=O)N(Cc2ccc(-c3cc[nH]n3)cc2)C2CCCCCC2)c(C)c1 | 0.052 | > 1 | Reduction [1]: 17% |
| Cc1cc(C)c(NC(=O)N(Cc2cccc(-c3cn[nH]c3)c2)C2CCCCCC2)c(C)c1 | 0.038 | 0.19 |  |
| Cc1cc(C)c(NC(=O)N(Cc2cccc(-c3c[nH]cn3)c2)C2CCCCCC2)c(C)c1 |  | < 1 | Reduction [3]: 84% |
| Cc1cc(C)c(NC(=O)N(Cc2cccc(-c3ccnn3C)c2)C2CCCCCC2)c(C)c1 | 0.035 | > 1 | Reduction [1]: 34% |
| Cc1cc(C)c(NC(=O)N(Cc2cccc(-c3cc[nH]n3)c2)C2CCCC2)c(C)c1 | 0.022 | < 1 | Reduction [3]: 76% |
| O=C(Nc1c(F)cc(F)cc1F)N(Cc1ccccc1)Cc1cccc(-c2cc[nH]n2)c1 | 0.014 | 0.096 |  |
| COc1ccc(CN(Cc2cccc(-c3cc[nH]n3)c2)C(=O)Nc2c(SC)cc(C)nc2SC)cc1 | 0.2 | < 0.1 |  |
| CSc1cc(C)nc(SC)c1NC(=O)N(Cc1ccccc1)Cc1cccc(-c2cc[nH]n2)c1 | 0.099 | 0.046 |  |
| Cc1cc(C)c(NC(=O)N(Cc2cccc(-c3nnn(C)n3)c2)C2CCCCCC2)c(C)c1 | 0.1 | < 1 | Reduction [3]: 84% |
| Cc1cc(C)c(NC(=O)N(Cc2cccc(-c3ccn(C)n3)c2)C2CCCCCC2)c(C)c1 | 0.042 | < 1 | Reduction [3]: 78% |
| Cc1cc(C)c(NC(=O)N(Cc2ccc(-c3cccnc3)cc2)C2CCCCCC2)c(C)c1 | 0.13 | 0.58 |  |
| Cc1cc(C)c(NC(=O)N(Cc2ccc(-c3ccnn3C)cc2)C2CCCCCC2)c(C)c1 | 0.024 | < 1 | Reduction [3]: 64% |
| CN(C)c1ccc(CN(Cc2cccc(-c3cc[nH]n3)c2)C(=O)Nc2c(F)cc(F)cc2F)cc1 | 0.012 | < 0.32 | Reduction (Rattus norvegicus [5]): 68% |
| COc1cccc(CN(Cc2cccc(-c3cc[nH]n3)c2)C(=O)Nc2c(SC)cc(C)nc2SC)c1 |  | > 0.1 | Reduction (Rattus norvegicus [6]): 13% |
| CSc1cc(C)nc(SC)c1NC(=O)N(Cc1ccc(-c2cnn(C)c2)cc1)C1CCCCCC1 |  | > 0.1 | ED50 (Rattus norvegicus [7]): inactive |

| SMILES | IC50 (O-acyltransferase) [µM] | ED50 [2] [mg/kg] | other results |
| --- | --- | --- | --- |
| CSc1cc(C)nc(SC)c1NC(=O)N(Cc1ccc(-c2cc[nH]n2)cc1)C1CCCCCC1 | 0.1 | < 0.32 | Reduction (Rattus norvegicus [5]): 77% |
| CSc1cc(C)nc(SC)c1NC(=O)N(Cc1ccccc1)Cc1ccc(-c2cc[nH]n2)cc1 | 0.055 | < 0.32 | Reduction (Rattus norvegicus [5]): 58% |
| Cc1cc(C)c(NC(=O)N(Cc2ccc(-c3n[nH]c(C)n3)cc2)C2CCCCCC2)c(C)c1 | 0.12 | > 1 | Reduction [1]: 17% |
| CSc1cc(C)nc(SC)c1NC(=O)N(Cc1ccccc1)Cc1cccc(-c2ccnn2C)c1 | 0.028 | < 1 | Reduction [3]: 88% |
| COc1ccccc1CN(Cc1cccc(-c2cc[nH]n2)c1)C(=O)Nc1c(SC)cc(C)nc1SC |  | > 0.1 | ED50 (Rattus norvegicus [7]): inactive |
| Cc1cc(C)c(NC(=O)N(Cc2cc(-c3ccccc3)cs2)C2CCCCCC2)c(C)c1 | 0.036 | < 1 | Reduction [3]: 69% |
| Cc1cc(C)c(NC(=O)N(Cc2ccc(-n3cccc3)cc2)C2CCCCCC2)c(C)c1 | 0.028 | < 1 | Reduction [3]: 51% |
| Cc1cc(C)c(NC(=O)N(Cc2ccc(-n3ccnc3)cc2)C2CCCCCC2)c(C)c1 | 0.047 | > 1 | Reduction [1]: 26% |
| CSc1cc(C)nc(SC)c1NC(=O)N(Cc1cccc(-c2cnn(C)c2)c1)C1CCCCCC1 |  | > 0.1 | Reduction (Rattus norvegicus [6]): 44% |
| Cc1cc(C)c(NC(=O)N(Cc2cccc(-c3csc(C)n3)c2)C2CCCCCC2)c(C)c1 | 0.18 |  |  |
| Cc1cc(C)c(NC(=O)N(Cc2ccc(N3CCN(C)CC3)cc2)C2CCCCCC2)c(C)c1 | 0.057 | > 1 | Reduction [1]: 23% |
| CSc1cc(C)nc(SC)c1NC(=O)N(Cc1ccc(F)cc1)Cc1cccc(-c2cc[nH]n2)c1 | 0.25 | < 0.1 |  |
| O=C(Nc1c(F)cc(F)cc1F)N(Cc1ccc(-c2ccccn2)cc1)C1CCCCCC1 | 0.025 | > 1 | Reduction [1]: 30% |
| CSc1cc(C)nc(SC)c1NC(=O)N(Cc1ccccc1)Cc1ccc(-c2cnn(C)c2)cc1 |  | > 0.1 | Reduction (Rattus norvegicus [6]): 29% |
| Cc1cc(C)c(NC(=O)N(Cc2cccc(-n3cccc3)c2)C2CCCCCC2)c(C)c1 | 0.02 | 0.17 |  |
| Cc1cc(C)c(NC(=O)N(Cc2ccccc2)Cc2cccc(-c3cc[nH]n3)c2)c(C)c1 | 0.021 | > 1 | Reduction [1]: 36% |
| Cc1cc(C)c(NC(=O)N(Cc2ccc(-c3cnn(C)c3)cc2)C2CCCCCC2)c(C)c1 | 0.047 | 0.31 |  |
| Cc1cc(C)c(NC(=O)N(Cc2ccc(-c3ccccc3)s2)C2CCCCCC2)c(C)c1 | 0.046 | < 1 | Reduction [3]: 60% |
| O=C(Nc1c(F)cc(F)cc1F)N(Cc1ccc(-n2cccc2)cc1)C1CCCCCC1 | 0.027 | > 1 | Reduction [1]: 21% |
| CSc1cc(C)nc(SC)c1NC(=O)N(Cc1ccc(N(C)C)cc1)Cc1cccc(-c2cc[nH]n2)c1 | 0.072 | < 0.1 |  |
| CSc1cc(C)nc(SC)c1NC(=O)N(Cc1ccccc1)Cc1cccc(-c2ccn(C)n2)c1 | 0.073 | < 1 | Reduction [3]: 77% |

| SMILES | IC50 (O-acyltransferase) [µM] | ED50 [2] [mg/kg] | other results |
| --- | --- | --- | --- |
| Cc1cc(C)c(NC(=O)N(Cc2ccc(-c3ccsc3)cc2)C2CCCCCC2)c(C)c1 | 0.019 | 0.51 |  |
| CSc1cc(C)nc(SC)c1NC(=O)N(CCc1ccccc1)Cc1cccc(-c2cc[nH]n2)c1 |  | > 0.1 | ED50 (Rattus norvegicus [7]): inactive |
| Cc1cc(C)c(NC(=O)N(Cc2ccc(-c3ccccn3)cc2)C2CCCCCC2)c(C)c1 | 0.033 | > 1 | Reduction [1]: 46% |
| Cc1cc(C)c(NC(=O)N(Cc2cccc(-c3cc[nH]n3)c2)C2CCCCC2)c(C)c1 | 0.039 | 0.12 |  |
| O=C(Nc1c(F)cc(F)cc1F)N(Cc1ccc(-c2ccsc2)cc1)C1CCCCCC1 | 0.023 | > 1 | Reduction (Rattus norvegicus [4]): inactive |
| CSc1cc(C)nc(SC)c1NC(=O)N(Cc1ccccc1)Cc1ccc(-c2ccnn2C)cc1 | 0.027 | < 0.32 | Reduction (Rattus norvegicus [5]): 86% |
| Cc1cc(C)c(NC(=O)N(Cc2ccc(-c3ccccc3)nc2)C2CCCCCC2)c(C)c1 | 0.26 |  |  |
| Cc1cc(C)c(NC(=O)N(Cc2cccc(-c3nnnn3C)c2)C2CCCCCC2)c(C)c1 |  | > 1 | Reduction [1]: 26% |
| CSc1cc(C)nc(SC)c1NC(=O)N(Cc1ccc(Oc2ccc(F)cc2)cc1)C1CCCCCC1 | 0.03 | 0.034 |  |
| O=C(Nc1c(F)cc(F)cc1F)N(Cc1ccc(F)cc1)Cc1cccc(-c2cc[nH]n2)c1 |  | < 0.32 | Reduction (Rattus norvegicus [5]): 64% |
| Cc1cc(C)c(NC(=O)N(Cc2ccc(-c3ccccc3)o2)C2CCCCCC2)c(C)c1 | 0.044 | < 1 | Reduction [3]: 68% |
| Cc1cc(C)c(NC(=O)N(Cc2ccc(-c3cccs3)cc2)C2CCCCCC2)c(C)c1 | 0.022 | 0.28 |  |
| CCCCCCCN(Cc1ccc(CC(C)(C)C)cc1)C(=O)Nc1ccc(F)cc1F |  | 5 |  |
| Cc1cc(C)c(NC(=O)N(Cc2ccc(-n3ccnn3)cc2)C2CCCCCC2)c(C)c1 | 0.042 | > 1 | Reduction [1]: 19% |
| O=C(Nc1c(F)cc(F)cc1F)N(Cc1ccc(-c2cccs2)cc1)C1CCCCCC1 | 0.018 | > 1 | Reduction [1]: 33% |
| CSc1cc(C)nc(SC)c1NC(=O)N(Cc1ccccc1)Cc1cccc(-c2cnn(C)c2)c1 |  | > 0.1 | Reduction (Rattus norvegicus [6]): 43% |
| CC(C)c1cccc(C(C)C)c1OC(=O)NS(=O)(=O)Oc1c(C(C)C)cccc1C(C)C | 4 | 0.61 | IC50 (Mus musculus): 55 µM |
| Cc1cc(C)c(NC(=O)N(Cc2ccc(-n3nccn3)cc2)C2CCCCCC2)c(C)c1 | 0.13 | > 1 | Reduction [1]: 11% |
| Cc1cc(C)c(NC(=O)N(Cc2ccc(-c3cnco3)cc2)C2CCCCCC2)c(C)c1 | 0.2 | > 1 | Reduction [1]: 13% |
| Cc1cc(C)c(NC(=O)N(Cc2cccc(-c3cc[nH]n3)c2)C2CCCCCC2)c(C)c1 | 0.065 | 0.097 | IC50 (Mus musculus): 0.46 µM |
| Cc1cc(C)c(NC(=O)N(Cc2cc(-c3ccccc3)[nH]n2)C2CCCCCC2)c(C)c1 | 0.52 |  |  |
